Broadly, the CC50 is the concentration that lowers cell viability or growth by half.

Data on two molecules can be found in PubChem BioAssay AID504511 (The Scripps Research Institute Molecular Screening Center, 2011).

A short description of the experiment: cytotoxicity in BW5147 murine T cells, late-stage follow-up, cytotoxicity control for PAFAH2 inhibitor project, cell-based, absorbance, serum-free and serum media (AID 504511). The settings on record: BW5147 murine T cells viability, WST-1 absorbance. The method in brief:
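System: BW5147-derived murine T cells; Buffer or medium: RPMI without or with fetal calf serum; Dosing: Seven-point fivefold dilution series, top final dose 50 µM; Timing: 48 h cell exposure, 37 °C; Technique: colorimetric WST-1 formazan absorbance; Read-out: half-cytotoxic concentration as > highest dose retaining >50% survival; Repeats: quadruplicate wells per concentration.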

Activity calls are given as the source filed them.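 Rule for the calls: active = cytotoxic compound whose concentration leaving half the cells alive is below 5 µM in either medium; inactive = the rest.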 Where only a bound is given, the exact number is not on record here.

Take `O=C(N1CCCC1)n1ncc(-c2ccc(-c3ccccc3)cc2)n1`: the CC50 was 35 µM (inactive) (serum-free media) and > 50 µM (inactive) (with FCS).

Regarding `O=C(N1CCCC1)n1ncc(-c2ccc(Oc3ccccc3)cc2)n1`, the CC50 is 48 µM (inactive) (serum-free media) and > 50 µM (inactive) (with FCS).
